Source: ChEMBL document CHEMBL3232883, “Triaryl-substituted Schiff bases are high-affinity subtype-selective ligands for the estrogen receptor” (J Med Chem, 2014)
Active and inactive are the calls of the source. The rule behind the calls is not given here.

Assays:
[1] = target: T1, Estrogen receptor (Homo sapiens) (UniProt P03372); experiment: Displacement of [3H]-estradiol from human full-length ERalpha after 18 to 24 hrs by competitive radiometric binding assay relative to estradiol
T1 sequence (whole entry): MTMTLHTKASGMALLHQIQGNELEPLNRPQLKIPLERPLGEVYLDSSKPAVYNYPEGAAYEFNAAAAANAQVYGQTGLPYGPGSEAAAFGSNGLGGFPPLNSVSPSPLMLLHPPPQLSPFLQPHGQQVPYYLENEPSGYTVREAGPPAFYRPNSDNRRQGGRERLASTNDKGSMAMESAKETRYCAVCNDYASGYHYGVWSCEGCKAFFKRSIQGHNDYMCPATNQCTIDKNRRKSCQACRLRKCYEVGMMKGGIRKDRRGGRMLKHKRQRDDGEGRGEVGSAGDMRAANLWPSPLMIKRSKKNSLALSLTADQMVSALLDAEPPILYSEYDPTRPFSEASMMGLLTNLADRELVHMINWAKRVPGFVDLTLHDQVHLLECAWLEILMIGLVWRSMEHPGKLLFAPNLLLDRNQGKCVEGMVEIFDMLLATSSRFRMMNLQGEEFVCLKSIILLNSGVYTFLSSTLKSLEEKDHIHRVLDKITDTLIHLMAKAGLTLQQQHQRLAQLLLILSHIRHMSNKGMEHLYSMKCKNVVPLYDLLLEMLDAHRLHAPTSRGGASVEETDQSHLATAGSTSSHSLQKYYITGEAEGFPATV

[2] = target: T2, Estrogen receptor (Homo sapiens, UniProt P03372); experiment: Agonist activity at ERalpha (unknown origin) expressed in human HepG2 cells assessed as transcriptional activation after 24 hrs by ERE-luciferase reporter gene assay; assay type: cell-based
T2 sequence (P03372 whole entry): T1 sequence (whole entry)
In short: (§1)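 HepG2 cells were grown in DMEM with 10% FBS and transfected with a 3×ERE-luciferase reporter plus an ERα or ERβ expression vector. The next day cells were moved to phenol red-free medium with 10% charcoal-dextran-stripped FBS, plated at 20 000 cells/well and left overnight. Ligand was then added as a 12-point dose curve from 10 μM to 100 pM. Luciferase was read after 24 h, normalized to DMSO as 0% and the top of the E2 curve as 100%.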

[3] = system: HepG2; experiment: Agonist activity at ERalpha (unknown origin) harboring N-terminal AF1 domain deleted mutant expressed in human HepG2 cells assessed as transcriptional activation after 24 hrs by ERE-luciferase reporter gene assay; assay type: cell-based
[4] = target: T1, Estrogen receptor (Homo sapiens); experiment: Agonist activity at ERalpha (unknown origin) expressed in human HepG2 cells assessed as transcriptional activation after 24 hrs by ERE-luciferase reporter gene assay relative to 17beta-estradiol; assay type: cell-based
In short: (§2)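 HepG2 cells were cotransfected with a 3×ERE-luciferase reporter (10 μg) plus an ERα or ERβ expression vector (1.6 μg) per 10 cm dish. The next day they were replated at 20 000 cells/well in phenol red-free medium with 10% charcoal-dextran-stripped FBS and held overnight. Cells were then dosed over a 12-point range of 10 μM to 100 pM. Luciferase was read after 24 h, with DMSO set as 0% and the top of the E2 curve as 100%.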

[5] = target: T1, Estrogen receptor (Homo sapiens); experiment: Antagonist activity at ERalpha (unknown origin) expressed in human HepG2 cells assessed as inhibition of transcriptional activation after 24 hrs by ERE-luciferase reporter gene assay relative to 17beta-estradiol; assay type: cell-based
In short: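 Antagonist mode used HepG2 cells cotransfected with a 3×ERE-luciferase reporter plus an ERα expression vector and steroid-deprived in phenol red-free medium with 10% charcoal-dextran-stripped FBS. Cells received 10 nM estradiol together with increasing compound concentrations across a 10 μM to 100 pM dose curve. Luciferase was measured after 24 h and normalized to DMSO (0%) and the top of the E2 curve (100%).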

[6] = target: T3, Estrogen receptor beta (Homo sapiens, UniProt Q92731); experiment: Agonist activity at ERbeta (unknown origin) expressed in human HepG2 cells assessed as transcriptional activation after 24 hrs by ERE-luciferase reporter gene assay; assay type: cell-based; in short: as §1
[7] = target: T3, Estrogen receptor beta; experiment: Agonist activity at ERbeta (unknown origin) expressed in human HepG2 cells assessed as transcriptional activation after 24 hrs by ERE-luciferase reporter gene assay relative to 17beta-estradiol; assay type: cell-based; in short: as §2
[8] = target: T3, Estrogen receptor beta; experiment: Antagonist activity at ERbeta (unknown origin) expressed in human HepG2 cells assessed as inhibition of 17beta-estradiol-induced transcriptional activation after 24 hrs by ERE-luciferase reporter gene assay; assay type: cell-based
In short: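 ERβ-transfected, steroid-deprived HepG2 cells carrying a 3×ERE-luciferase reporter were co-treated with 10 nM estradiol and test ligand over a range of 10 μM to 100 pM. Luciferase was read after 24 h, with each plate normalized to DMSO (0%) and the maximal E2 response (100%). IC50 and % efficacy were derived from the dose curves.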

[9] = target: T3, Estrogen receptor beta; experiment: Displacement of [3H]-estradiol from human full-length ERbeta after 18 to 24 hrs by competitive radiometric binding assay relative to estradiol
[10] = organism: Homo sapiens; experiment: Selectivity ratio of RBA for human full length ERbeta to RBA for human full-length ERalpha

T3 sequence (Q92731 whole entry): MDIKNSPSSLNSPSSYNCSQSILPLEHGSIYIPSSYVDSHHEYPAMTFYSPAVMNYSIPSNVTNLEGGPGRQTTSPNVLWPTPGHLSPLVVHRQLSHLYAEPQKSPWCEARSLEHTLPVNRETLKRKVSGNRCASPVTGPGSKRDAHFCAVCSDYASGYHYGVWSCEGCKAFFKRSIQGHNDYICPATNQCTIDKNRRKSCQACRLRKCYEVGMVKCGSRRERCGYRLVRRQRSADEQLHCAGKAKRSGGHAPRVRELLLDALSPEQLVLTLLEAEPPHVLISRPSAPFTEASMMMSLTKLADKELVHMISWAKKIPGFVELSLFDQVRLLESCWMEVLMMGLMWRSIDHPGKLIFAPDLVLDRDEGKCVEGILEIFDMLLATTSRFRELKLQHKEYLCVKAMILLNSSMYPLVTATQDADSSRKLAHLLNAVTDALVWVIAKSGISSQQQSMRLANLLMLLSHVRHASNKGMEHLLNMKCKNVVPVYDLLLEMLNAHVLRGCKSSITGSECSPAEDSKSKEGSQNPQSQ

SMILES: Oc1ccc(/C(=N\c2ccc(Cl)cc2)c2ccc(O)cc2O)cc1
- RBA [1]: 15.5%
- EC50 [2]: 0.004 µM
- Activity [3]: inactive
- Efficacy [4]: 114%
- Efficacy [5]: 123%
- EC50 [6]: 0.385 µM
- Efficacy [7]: 19%
- IC50 [8]: 0.18 µM
- RBA [9]: 38.1%
- Selectivity ratio [10]: 2.5
